Data on one molecule can be found in PMC10868446 (Pharmaceutical Biology, 2024).

One series addresses CYP3A4 (Homo sapiens, UniProt P08684). Kind of series: Time-dependent inhibition of CYP3A4 in HLMs. In kind it is in vitro ADME.
The next series has as its target CYP2C9 (Homo sapiens, UniProt P11712). Kind of series: Time-dependent inhibition of CYP2C9 in HLMs. In kind it is in vitro ADME. The following applies: HLMs pre-incubated with physcion 30 min; incubation 5, 10, 15 and 30 min. The procedure, abridged: (§1)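 Two-step format: microsomes were pre-incubated with the test compound for 30 min. A 20 μL aliquot was transferred to a second tube with substrate near Km and started with the NADPH-generating system. Incubations ran 5, 10, 15 and 30 min, were stopped with acetonitrile and centrifuged, and residual activity was measured by HPLC. Triplicate.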

For series [1], the system named is CYP450 isoforms (1A2, 2A6, 2C8, 2C9, 2C19, 2D6, 2E1, 3A4). Kind of series: Cocktail assay of CYP450 isoform activity in pooled human liver microsomes. It counts as in vitro ADME. The note with it: pooled HLMs, 100 μM physcion. The procedure, abridged: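 Single-concentration screen in pooled human liver microsomes with the test compound at 100 μM, a blank negative control and typical isoform inhibitors as positive controls. Incubation was in 100 mM potassium phosphate, pH 7.4, with an NADPH-generating system after 3 min pre-incubation. Reactions were stopped with acetonitrile (trichloroacetic acid for CYP2A6), and probe metabolites were quantified by HPLC. Triplicate; one-way ANOVA against the negative control.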
(Liver microsomes are a subcellular fraction often used to study metabolism.)

The conditions of series [2]: after rhubarb extract administration; ref Ding et al. [2003]; Xun et al. [2019]; cited from earlier work.
The target of another series is CYP2D6 (Homo sapiens, UniProt P10635). In words: Time-dependent inhibition of CYP2D6 in HLMs. In kind it is in vitro ADME. The note with it: HLMs pre-incubated with physcion 30 min; incubation 5, 10, 15 and 30 min. The procedure, abridged: as §1
Chain of CYP2D6 (P10635 whole entry): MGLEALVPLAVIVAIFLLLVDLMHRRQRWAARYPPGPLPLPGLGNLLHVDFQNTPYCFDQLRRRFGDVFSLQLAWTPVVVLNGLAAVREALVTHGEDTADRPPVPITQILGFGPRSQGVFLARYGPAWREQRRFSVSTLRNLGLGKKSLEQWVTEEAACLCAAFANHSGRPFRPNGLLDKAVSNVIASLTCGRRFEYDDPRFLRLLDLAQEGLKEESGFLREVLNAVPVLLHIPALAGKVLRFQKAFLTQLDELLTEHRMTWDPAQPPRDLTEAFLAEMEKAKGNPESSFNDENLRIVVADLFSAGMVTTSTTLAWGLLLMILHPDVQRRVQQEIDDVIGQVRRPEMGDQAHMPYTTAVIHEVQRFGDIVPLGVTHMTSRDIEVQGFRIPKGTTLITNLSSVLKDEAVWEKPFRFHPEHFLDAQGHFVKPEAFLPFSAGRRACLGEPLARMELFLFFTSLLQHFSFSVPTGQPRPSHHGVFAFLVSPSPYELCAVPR
For series [3] the following is noted: rats; after administration of Semen Cassiae extract; ref Yang et al. [2015]; cited from earlier work.

Chain of CYP3A4 (P08684 whole entry): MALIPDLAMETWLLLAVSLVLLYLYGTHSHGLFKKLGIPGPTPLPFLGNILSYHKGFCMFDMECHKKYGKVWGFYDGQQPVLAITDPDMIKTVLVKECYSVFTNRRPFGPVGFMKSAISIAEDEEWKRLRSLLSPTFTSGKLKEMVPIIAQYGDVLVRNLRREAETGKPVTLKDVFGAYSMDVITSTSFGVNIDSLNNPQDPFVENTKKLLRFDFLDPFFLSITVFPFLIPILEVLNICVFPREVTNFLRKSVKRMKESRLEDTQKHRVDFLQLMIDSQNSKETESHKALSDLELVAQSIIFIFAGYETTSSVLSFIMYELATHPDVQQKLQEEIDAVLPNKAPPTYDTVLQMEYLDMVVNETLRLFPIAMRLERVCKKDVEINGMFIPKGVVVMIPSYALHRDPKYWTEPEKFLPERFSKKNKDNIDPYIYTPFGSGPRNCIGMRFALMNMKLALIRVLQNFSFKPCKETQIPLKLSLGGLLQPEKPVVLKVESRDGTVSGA
Chain of CYP2C9 (P11712 whole entry): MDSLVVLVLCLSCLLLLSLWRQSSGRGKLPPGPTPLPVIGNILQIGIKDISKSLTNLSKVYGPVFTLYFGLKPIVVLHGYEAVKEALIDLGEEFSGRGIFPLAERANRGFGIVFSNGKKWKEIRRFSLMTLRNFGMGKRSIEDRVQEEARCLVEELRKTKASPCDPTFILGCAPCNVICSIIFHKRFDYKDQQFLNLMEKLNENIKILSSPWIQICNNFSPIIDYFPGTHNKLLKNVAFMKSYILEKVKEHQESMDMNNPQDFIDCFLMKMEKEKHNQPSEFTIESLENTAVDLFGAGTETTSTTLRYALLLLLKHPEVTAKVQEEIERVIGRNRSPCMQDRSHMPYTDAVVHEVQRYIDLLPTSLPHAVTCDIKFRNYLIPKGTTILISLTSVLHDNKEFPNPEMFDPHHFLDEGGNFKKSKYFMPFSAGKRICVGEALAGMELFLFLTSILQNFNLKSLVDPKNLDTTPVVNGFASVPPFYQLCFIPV

On to `COc1cc(O)c2c(c1)C(=O)c1cc(C)cc(O)c1C2=O` [physcion, Physcion], for which, at CYP3A4 (0–50 μM physcion, substrate approx. 4-fold Km, 0–30 min), the “KI (time-dependent inhibition of CYP3A4)” value amounted to 3.10 µM⁻¹. Besides, the “Time dependence of CYP3A4 inhibition” value on CYP3A4 (HLMs pre-incubated with physcion 30 min, incubation 5, 10, 15 and 30 min) is “time-dependent”. The “Time dependence of CYP2C9 inhibition” value on CYP2C9 was “not influenced”. For the same molecule, the “Inhibitory effect relative to the positive inhibitors of CYP2C9, 2D6 and 3A4” value in series [1] is on record as “weaker than the positive inhibitors”. For the same molecule, the “Effect on activity of the major CYP450 isoforms” value in series [1] (compared with negative control) was “Only the activity of CYP2C9, 2D6 and 3A4 was inhibited”. Further, in series [2], the “Maximum concentration of physcion” value was 0.032 µg/mL and the “Time at which the maximum concentration was reached” value is 2 h. Further, the “Time dependence of CYP2D6 inhibition” value on CYP2D6 is “not influenced”. In addition, in series [3], the Maximum plasma concentration is given as 461.85 ± 266.77 ng/mL and the “Time of maximum plasma concentration” value is on record as 0.167 ± 0.002 h.
